A selection: hits, their analogues and other compounds. The true share with any hit is near 2.8%.
bCat KO growth: beta-catenin-lacking colon tumor cell growth suppression; hit rate 1.5% among 140,000; viability, % at 10 µM; AID 818; HCT116 beta-catenin knockout viability, CellTiter-Glo, 60 h; hits give low values;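 active = viability at or under a set limit, the compound median less 4 SD, cut at about 6% in these data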
Yeast life ext: extends the lifespan of yeast; S. cerevisiae growth with nicotinamide, OD615; deaD strain in restrictive glucose medium; inhibition of the nicotinamide effect, % at 10 µM; hit rate 0.68% among 130,000; AID 775;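 active = inhibition above a set limit, placed 3 SD over the median of all compounds, cut at about 26% in these data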
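Material: Modified budding yeast, DeaD strain | Medium: Restrictive glucose medium | Probe or stimulus: 1.5 mM nicotinamide | Dosing: Single dose 10 µM compound, 0.25% DMSO | Times: 48 h at 30 °C | Technique: OD615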
HCT116 PTEN-null: PTEN-deleted cell growth suppression; HCT116 PTEN-null viability, CellTiter-Glo, 60 h; hits give low values; viability, % at 10 µM; hit rate 1.2% among 140,000;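 active = viability at or below a set limit, 4 SD under the median of all tested compounds, cut at about 3.7% in these data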;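 also: PTEN knockout HCT116 line with beta catenin targeted HCT116 as companion control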
Yeast growth inh: reduces growth of yeast BB579 in restrictive medium; S. cerevisiae BB579 growth, OD615, 48 h; inhibition, % at 10 µM; hit rate 0.51% among 140,000;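 active = inhibition above a set limit, 3 SD over the mean compound inhibition, cut at about 44% in these data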
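controls = amphotericin B 10 µg/mL, positive | assay system = DeaD yeast strain BB579 | schedule = 48 h compound exposure at 30 °C after 4 h preincubation | detection = OD615 turbidity measurement | medium = restrictive CSMM-D medium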
sdo1 growth: compounds rescuing growth of sdo1-depleted yeast, bone marrow failure model. z-score at 10 µM. S. cerevisiae sdo1-depleted JHY4D growth rescue, OD600 30 h; hits give high values; pdr5 snq2 efflux-pump mutant strain. AID 817. hit rate 0.21% among 140,000;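 active = z-score above 3 at both the 24 hr and the 30 hr optical density reads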
Of the large screens only hits and unclear results are named; the others gave an inactive call; ! = repeats disagree.

O=C(Nc1ccccc1)c1cccc(-c2nnc(-c3ccccc3)o2)c1	none
O=C(CNc1cccc2ccccc12)N/N=C/c1ccc([N+](=O)[O-])o1	bCat KO growth 4.7
COc1ccc(-c2noc(CSc3nnc(-c4ccncc4)n3-c3ccc(F)cc3)n2)cc1OC	Yeast life ext 148
Cc1ccc(N2C(=O)N(CC(=O)N3CCCc4ccccc43)C(=O)C2C)cc1 (stereo not drawn)	none
CC(C)Oc1ccc(C(=O)N(Cc2ccco2)C2CCS(=O)(=O)C2)cc1 (stereo not drawn)	none
COc1ccccc1OCC(=O)n1cc(C(=O)c2cc(Cl)cc(Cl)c2O)cn1	Yeast growth inh 45.3
O=C(NCc1cccnc1)/C(=C/c1ccc(-c2cccc(C(F)(F)F)c2)o1)NC(=O)c1ccccc1	none
Cc1cc(Oc2cc(N)cc([N+](=O)[O-])c2)ccc1Cl	none
Oc1ccc(CN2CCCCC2)c2cccnc12	bCat KO growth 2.3, HCT116 PTEN-null 1.2, Yeast growth inh 45 (no result: Yeast life ext)
O=S(Cc1ccccc1)CC(O)(c1ccc(Cl)cc1)c1ccc(Cl)cc1 (stereo not drawn)	bCat KO growth 5.7
Cn1c(=O)c2c(ncn2CC(=O)N/N=C/C(Br)=C/c2ccccc2)n(C)c1=O	bCat KO growth 2.4, HCT116 PTEN-null 2.6
[O-][n+]1onc2c1CCc1c-2nn(-c2ccccc2Cl)[n+]1[O-]	bCat KO growth 2.5, HCT116 PTEN-null 2.0
C#CC(=O)N(c1cc(OC)ccc1OC)C(C(=O)NC1CCCC1)c1cccs1 (stereo not drawn)	bCat KO growth 0.7, HCT116 PTEN-null 1.0
Cc1ccc(-n2nc3c([n+]2[O-])CCc2c-3no[n+]2[O-])cc1	none
CCCCCSc1nc(O)cc(=O)[nH]1	Yeast life ext 58
CC(C)(C)c1ccc(NC(=O)COC(=O)c2ccc([N+](=O)[O-])s2)cc1	Yeast growth inh 99.7
O=C(Cc1cc(=O)[nH][nH]1)N/N=C/c1cccc(Cl)c1Cl	none
O=C(NCCC1=CCCCC1)c1ccc(=O)oc1	none
Cc1cnc(NC(=O)c2sc3ccccc3c2Cl)s1	none
CS(=O)(=O)N(Cc1ccc(C(=O)NCCSc2ccccn2)cc1)c1ccccc1	none
CCOc1cc(CNC(C)(C)CO)cc(Br)c1OCc1ccc(Cl)cc1Cl	bCat KO growth 0.8, HCT116 PTEN-null 0.8
C=CCc1cccc(/C=N/NC(=O)CNc2ccccc2)c1O	bCat KO growth 3.7, HCT116 PTEN-null 3.0
Cc1ccc2[nH]c(C)c(/C=N/Nc3nc4ccccc4s3)c2c1	bCat KO growth 1.6, HCT116 PTEN-null 1.1
O=C1C(C2=C(O)c3ccccc3C2=O)=Nc2ccccc21	Yeast life ext 45, HCT116 PTEN-null 2.8
CCCSc1nc(=O)n2cccc(C)c2n1	none
C=CCn1cccc(/C=C/C(=O)c2ccc(C(C)(C)C)cc2)c1=S	bCat KO growth 1.4, HCT116 PTEN-null 1.8
CN(C)CCCN1c2ccccc2Sc2ccc(Cl)cc21	bCat KO growth 1.8!, HCT116 PTEN-null 2.7!
OCCN1CCN(CCCN2c3ccccc3Sc3ccc(Cl)cc32)CC1	bCat KO growth 1.5, HCT116 PTEN-null 2.3
CCOC(=O)c1c(CN(C)C)n(-c2ccccc2)c2cc(Br)c(OC)cc12	Yeast life ext 26
C=CCc1cccc(/C=N/NC(=O)CCCNc2ccc(C)cc2)c1O	none
CCn1c2ccccc2c2nnc(SCC(=O)NC(CC(C)C)C(=O)OC)nc21 (stereo not drawn)	none
CSc1ccc(/C=N/NC(=O)CNc2cccc3ccccc23)cc1	none
CC(C)=C(C#N)c1nc2ccccc2s1	none
O=C1C(Cl)=C(Nc2ccccc2)C(=O)c2ccccc21	bCat KO growth 1.1, HCT116 PTEN-null 1.0
Cc1ccc(NC(=S)N(CCN(C)C)Cc2cc3cc(C)cc(C)c3[nH]c2=O)cc1	none
O=C(N/N=C/c1ccc(O)c(O)c1)c1ccc(CSc2cccc3cccnc23)cc1	none
COc1ccc(C(=O)c2coc(-c3ccccc3C(=O)O)c2C(=O)O)cc1	none
O=c1c(Cl)cc(Cl)nn1-c1ccccc1	bCat KO growth 4.1, HCT116 PTEN-null 2.7
COc1ccc(CC(=O)Nc2nnc(C)s2)cc1	none
Oc1ccc(COCc2ccccc2)c2cccnc12	bCat KO growth 3.9, HCT116 PTEN-null 2.3, Yeast growth inh 99
COc1ccc(-c2cc(-c3ccc(F)cc3)nc(N3CCN(C)CC3)n2)cc1	bCat KO growth 3.3, HCT116 PTEN-null 3.4
OCCN1CCN(Cc2cc(Cl)c3cccnc3c2O)CC1	none
OC1C2(Cc3ccccc3)CN3CCN(C2)CC1(Cc1ccccc1)C3 (stereo not drawn)	none
COc1ccc(-c2noc(CSc3nnc(-c4ccccc4)n3C)n2)cc1	none
Cc1cc(C)c2c(N=NN3CCOCC3)[nH]nc2n1	Yeast growth inh 66
COc1ccc(CNCc2cc3c(C(C)(C)C)nn(-c4ccccc4)c3[nH]c2=O)cc1	bCat KO growth 0.5, HCT116 PTEN-null 0.6
c1ccc(-c2nc3nonc3nc2-c2ccccc2)cc1	bCat KO growth 2.3, HCT116 PTEN-null 2.4, Yeast growth inh 70.2
S=C(NCC1CCCCC1)Nc1ccc(Oc2ccccc2)cc1	Yeast growth inh 49
COCCn1c(=NC(=O)CSCC(=O)Nc2cc(C)on2)sc2cc(C(=O)OC)ccc21	HCT116 PTEN-null 0.5
CCOC(=O)c1ccc2c(c1)n(CCO)c(C)[n+]2CC	Yeast life ext 71.2
Cc1cc(OCC(=O)OCC(=O)Nc2cc(C(F)(F)F)ccc2N2CCOCC2)ccc1Cl	none
NC(=O)/C(=N\OC(=O)c1ccco1)c1nc(-c2ccc(Br)cc2)cs1	none
CCOc1ccc(NC(=O)CSc2nnc(COc3c(C)cccc3C)o2)cc1	none
c1ccc(-n2cnc3cc(NCc4cccs4)ccc32)cc1	none
c1ccc(-c2nc(N3CCCCCC3)c3ccccc3n2)nc1	bCat KO growth 3.8, HCT116 PTEN-null 3.4
COC(=O)c1ccc(/C(O)=C(\C#N)c2nc3ccccc3s2)cc1	Yeast life ext 31
CC(C)NC1=C(Cl)C(=O)c2ccccc2C1=O	none
Cc1ccc(N=Nc2ccc(O)c3ncccc23)cc1	Yeast growth inh 55
O=C(COC(=O)c1ccccc1S(=O)(=O)N1CCCCC1)NCC(F)(F)F	none
O=C(CNc1cccc2ccccc12)N/N=C/C(Br)=C/c1ccccc1	bCat KO growth 2.7, HCT116 PTEN-null 1.2

Screening data (PubChem)
